Measurements taken from ChEMBL document CHEMBL1764999, “In vitro characterization of human peptide transporter hPEPT1 interactions and passive permeation studies of short cationic antimicrobial peptides” (J Med Chem, 2011).
In brackets after ≈: the same amount, converted by molar mass. Square brackets hold non-standard residues; d marks the D form. Peptide text beside a SMILES is read from it. * marks the point of attachment. Phe(4-guanidino) = N=C(N)Nc1ccc(C[C@H](N)C(=O)O)cc1; Bip = N[C@@H](Cc1ccc(-c2ccccc2)cc1)C(=O)O; Dip = N[C@H](C(=O)O)C(c1ccccc1)c1ccccc1; NHBn = c1ccc(CN*)cc1

How the values were obtained:
Staphylococcus aureus [1] = assay: Antibacterial activity against methicillin-resistant Staphylococcus aureus by micro dilution method; assay type: functional
Escherichia coli = assay: Antibacterial activity against Escherichia coli by micro dilution method; assay type: functional
Staphylococcus aureus [2] = assay: Antibacterial activity against Staphylococcus aureus by micro dilution method; assay type: functional
[3] = Apparent permeability of the compound by PAMPA; assay type: ADME
[4] = molecular target: T1, Solute carrier family 15 member 1 (Homo sapiens, UniProt P46059); assay: Inhibition of human PEPT1 expressed in Xenopus laevis oocytes assessed as inhibition of glycylsarcosine-induced transport-associated current at -60 mV membrane potential by two-electrode voltage clamp method; assay type: cell-based, Oocyte
T1 sequence (P46059 whole entry): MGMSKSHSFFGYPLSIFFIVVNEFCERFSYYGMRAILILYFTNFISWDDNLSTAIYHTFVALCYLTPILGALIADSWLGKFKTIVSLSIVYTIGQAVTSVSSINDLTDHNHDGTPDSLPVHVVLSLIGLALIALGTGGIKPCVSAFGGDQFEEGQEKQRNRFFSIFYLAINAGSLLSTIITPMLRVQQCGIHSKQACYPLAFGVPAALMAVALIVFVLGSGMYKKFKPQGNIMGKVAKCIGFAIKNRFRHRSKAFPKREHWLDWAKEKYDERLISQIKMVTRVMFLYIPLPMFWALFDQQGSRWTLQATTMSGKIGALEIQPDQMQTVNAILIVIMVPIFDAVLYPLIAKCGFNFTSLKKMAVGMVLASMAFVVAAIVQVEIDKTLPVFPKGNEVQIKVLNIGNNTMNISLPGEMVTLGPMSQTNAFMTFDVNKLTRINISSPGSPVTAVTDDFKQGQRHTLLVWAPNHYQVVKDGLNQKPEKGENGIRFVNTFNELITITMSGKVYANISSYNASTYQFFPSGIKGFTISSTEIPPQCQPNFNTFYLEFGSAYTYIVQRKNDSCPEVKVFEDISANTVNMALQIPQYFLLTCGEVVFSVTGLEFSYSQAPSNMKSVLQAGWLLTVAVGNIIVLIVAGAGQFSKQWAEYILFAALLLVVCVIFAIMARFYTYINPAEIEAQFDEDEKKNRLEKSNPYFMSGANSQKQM
In short: (§1)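 The hPEPT1 cRNA-injected oocytes were clamped at -60 mV in Barth's solution with HEPES replaced by MES (pH 6.5), at room temperature. Currents from 1 mM Gly-Sar were recorded with and without test peptide (0.25-1.0 mM) at steady state. Flux used a 3.80 mm² surface. Inhibition is residual current as % of the Gly-Sar current. IC50 was fitted from mean inhibitions by Michaelis-Menten.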

[5] = molecular target: T2, Solute carrier family 15 member 1 (Homo sapiens) (UniProt P46059); assay: Inhibition of human PEPT1 expressed in Xenopus laevis oocytes assessed as Inhibition of glycylsarcosine-induced transport-associated current at 0.25 to 1 mM at -60 mV membrane potential by two-electrode voltage clamp method; assay type: cell-based; conditions: Oocyte; in short: as §1
T2 sequence (whole entry): T1 sequence (P46059 whole entry)

[6] = molecular target: T2, Solute carrier family 15 member 1 (Homo sapiens); assay: Inhibition of human PEPT1 expressed in Xenopus laevis oocytes assessed as effect on glycylsarcosine-induced transport-associated flux rate current at 0.25 to 1 mM at -60 mV membrane potential by two-electrode voltage clamp method; assay type: cell-based; conditions: Oocyte; in short: as §1
[7] = molecular target: T2, Solute carrier family 15 member 1 (Homo sapiens); assay: Activity of human PEPT1 expressed in Xenopus laevis oocytes assessed as induction of transport-associated flux rate current at 1 mM at -60 mV membrane potential by two-electrode voltage clamp method; assay type: cell-based; conditions: Oocyte
In short: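 Oocytes were collagenase-treated (2.5 mg/mL, 70 min) and injected with ~25 ng hPEPT1 cRNA, then held 3-5 days at 17 °C. Superfused at room temperature with MES-buffered Barth's, pH 6.5, clamped at -60 mV. Current is the difference with vs without test peptide, taken 20-30 s after application. Flux in pmol/(s cm²) assumes a 3.80 mm² oocyte surface. Mean of three oocytes.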

Row | Compound | MIC (Staphylococcus aureus [1]) | MIC (Escherichia coli) | MIC (Staphylococcus aureus [2]) | Papp ([3]; read-out: Papp) | IC50 [4] | inhibition [5] | Activity [6] | Activity [7] | Papp [3]
1 | CC(C)(C)c1cc(C(C)(C)C)c2[nH]c(C(C)(C)C)c(C[C@H](N)C(=O)N[C@@H](CCCNC(=N)N)C(=O)NCCc3ccccc3)c2c1 | 2.5 µg/mL (≈ 3.96 µM) | 10 µg/mL (≈ 15.8 µM) | 2.5 µg/mL (≈ 3.96 µM) | 5.27 ×10⁻⁶ cm/s | – | – | – | – | –
2 | CC(C)(C)c1cc(C(C)(C)C)c2[nH]c(C(C)(C)C)c(C[C@H](N)C(=O)N[C@@H](CCCNC(=N)N)C(N)=O)c2c1 | 15 µg/mL (≈ 28.4 µM) | > 150 µg/mL | 15 µg/mL (≈ 28.4 µM) | 0.43 ×10⁻⁶ cm/s | 600 µM | 20.3% | 34.8 pmol/(s.cm2) | – | –
3 | CC(C)(C)c1cc(C(C)(C)C)c2[nH]c(C(C)(C)C)c(C[C@H](NC(=O)[C@@H](N)CCCNC(=N)N)C(=O)N[C@@H](CCCNC(=N)N)C(=O)NCc3ccccc3)c2c1 | 2.5 µg/mL (≈ 3.23 µM) | 7.5 µg/mL (≈ 9.69 µM) | 2.5 µg/mL (≈ 3.23 µM) | – | – | – | – | – | –
4 | N=C(N)NCCC[C@H](NC(=O)[C@@H](N)CCCNC(=N)N)C(=O)N[C@@H](Cc1c[nH]c2ccccc12)C(=O)NCc1ccccc1 (H-Arg-Arg-Trp-NHBn) | 25 µg/mL (≈ 41.3 µM) | > 150 µg/mL | 75 µg/mL (≈ 124 µM) | 0.96 ×10⁻⁶ cm/s | – | – | – | – | –
5 | N=C(N)NCCC[C@H](NC(=O)[C@H](Cc1ccccc1)NC(=O)[C@@H](N)CCCNC(=N)N)C(=O)NCc1ccccc1 (H-Arg-Phe-Arg-NHBn) | 75 µg/mL (≈ 132 µM) | > 150 µg/mL | 150 µg/mL (≈ 265 µM) | 2.31 ×10⁻⁶ cm/s | – | – | – | – | –
6 | NC(=O)[C@H](CCCN=C(N)N)NC(=O)[C@H](Cc1c[nH]c2ccccc12)NC(=O)[C@@H](N)CCCN=C(N)N (H-Arg-Trp-Arg-NH2) | – | > 200 µg/mL | > 200 µg/mL | 2.37 ×10⁻⁶ cm/s | 2700 µM | 15.1% | 61.8 pmol/(s.cm2) | – | –
7 | N=C(N)NCCC[C@H](NC(=O)[C@H](Cc1c[nH]c2ccccc12)NC(=O)[C@@H](N)CCCNC(=N)N)C(=O)NCc1ccccc1 (H-Arg-Trp-Arg-NHBn) | 25 µg/mL (≈ 41.3 µM) | > 150 µg/mL | 75 µg/mL (≈ 124 µM) | 0.77 ×10⁻⁶ cm/s | – | 87.6% | 3.8 pmol/(s.cm2) | – | –
8 | N=C(N)NCCC[C@H](N)C(=O)N[C@@H](Cc1c[nH]c2ccccc12)C(=O)N[C@@H](Cc1ccc(NC(=N)N)cc1)C(=O)NCc1ccccc1 (H-Arg-Trp-[Phe(4-guanidino)]-NHBn) | 10 µg/mL (≈ 15.3 µM) | > 150 µg/mL | 50 µg/mL (≈ 76.5 µM) | 0.47 ×10⁻⁶ cm/s | – | – | – | – | –
9 | N=C(N)NCCC[C@H](NC(=O)[C@H](Cc1ccc(-c2ccccc2)cc1)NC(=O)[C@@H](N)CCCNC(=N)N)C(N)=O (H-Arg-[Bip]-Arg-NH2) | 50 µg/mL (≈ 90.5 µM) | – | 200 µg/mL (≈ 362 µM) | 0.01 ×10⁻⁶ cm/s | – | -3.3% | 56.7 pmol/(s.cm2) | – | –
10 | N=C(N)NCCC[C@H](NC(=O)[C@H](Cc1ccc(-c2ccccc2)cc1)NC(=O)[C@@H](N)CCCNC(=N)N)C(=O)NCc1ccccc1 (H-Arg-[Bip]-Arg-NHBn) | 5 µg/mL (≈ 7.78 µM) | 100 µg/mL (≈ 156 µM) | 5 µg/mL (≈ 7.78 µM) | 0.01 ×10⁻⁶ cm/s | – | – | – | – | –
11 | N=C(N)NCCC[C@H](NC(=O)[C@@H](NC(=O)[C@@H](N)CCCNC(=N)N)C(c1ccccc1)c1ccccc1)C(N)=O (H-Arg-[Dip]-Arg-NH2) | > 150 µg/mL | > 150 µg/mL | 100 µg/mL (≈ 181 µM) | 0.83 ×10⁻⁶ cm/s | – | – | – | – | –
12 | N=C(N)NCCC[C@H](NC(=O)[C@@H](NC(=O)[C@@H](N)CCCNC(=N)N)C(c1ccccc1)c1ccccc1)C(=O)NCc1ccccc1 (H-Arg-[Dip]-Arg-NHBn) | 10 µg/mL (≈ 15.6 µM) | > 150 µg/mL | 25 µg/mL (≈ 38.9 µM) | 0.42 ×10⁻⁶ cm/s | – | – | – | – | –
13 | N=C(N)NCCC[C@H](N)C(=O)N[C@@H](Cc1ccc(NC(=N)N)cc1)C(=O)N[C@@H](Cc1c[nH]c2ccccc12)C(=O)NCc1ccccc1 (H-Arg-[Phe(4-guanidino)]-Trp-NHBn) | 15 µg/mL (≈ 22.9 µM) | > 150 µg/mL | 50 µg/mL (≈ 76.5 µM) | 0.38 ×10⁻⁶ cm/s | – | – | – | – | –
14 | NCCCC[C@H](NC(=O)[C@H](Cc1ccc(-c2ccccc2)cc1)NC(=O)[C@@H](N)CCCCN)C(N)=O (H-Lys-[Bip]-Lys-NH2) | – | – | > 200 µg/mL | 0.06 ×10⁻⁶ cm/s | – | – | – | – | –
15 | NCCCC[C@H](NC(=O)[C@H](Cc1ccc(-c2ccccc2)cc1)NC(=O)[C@@H](N)CCCCN)C(=O)NCc1ccccc1 (H-Lys-[Bip]-Lys-NHBn) | 25 µg/mL (≈ 42.6 µM) | > 150 µg/mL | 15 µg/mL (≈ 25.6 µM) | 0.26 ×10⁻⁶ cm/s | – | – | – | – | –
16 | NC(N)=NCCC[C@H](NC(=O)[C@@H](N)Cc1c[nH]c2ccccc12)C(=O)NCc1ccccc1 (H-Trp-Arg-NHBn) | – | – | – | – | – | – | – | 1.2% | –
17 | N=C(N)NCCC[C@H](NC(=O)[C@@H](N)Cc1c[nH]c2ccccc12)C(=O)O (H-Trp-Arg-OH) | – | – | – | – | – | – | – | 43.5% | –
18 | N=C(N)NCCC[C@H](NC(=O)[C@@H](N)Cc1ccc(-c2ccccc2)cc1)C(=O)O (H-[Bip]-Arg-OH) | – | – | – | – | – | – | – | 10.7% | –
19 | COC(=O)[C@H](CCCN=C(N)N)NC(=O)[C@@H](N)Cc1ccc(-c2ccccc2)cc1 (H-[Bip]-Arg-OMe) | – | > 200 µg/mL | 150 µg/mL (≈ 365 µM) | 1.06 ×10⁻⁶ cm/s | – | 10.4% | 57.2 pmol/(s.cm2) | – | –
20 | N=C(N)Nc1ccc(C[C@H](NC(=O)[C@H](Cc2ccc(-c3ccccc3)cc2)NC(=O)[C@@H](N)Cc2ccc(NC(=N)N)cc2)C(=O)NCc2ccccc2)cc1 (H-[Phe(4-guanidino)]-[Bip]-[Phe(4-guanidino)]-NHBn) | 5 µg/mL (≈ 6.77 µM) | 75 µg/mL (≈ 102 µM) | < 2.5 µg/mL | 0.9 ×10⁻⁶ cm/s | – | – | – | – | –
21 | NS(=O)(=O)c1cc2c(cc1Cl)N=CNS2(=O)=O [CHLOROTHIAZIDE] | – | – | – | – | – | – | – | – | 0.03 ×10⁻⁶ cm/s
22 | COCCc1ccc(OCC(O)CNC(C)C)cc1 (stereo not given) [METOPROLOL] | – | – | – | 3.23 ×10⁻⁶ cm/s | – | – | – | – | –
23 | CC(C)(C)NCC(O)c1cc(O)cc(O)c1 (stereo not given) [TERBUTALINE] | – | – | – | 0.4 ×10⁻⁶ cm/s | – | – | – | – | –
